# Assay results of several laboratories.
# Lines come from different studies, so protocols differ.
# Target: Ephrin type-A receptor 5 (EPHA5, Homo sapiens, UniProt P54756)
Compound,read-out,mode,technique,concentration,endpoint,result
CC/C(=N\NC(=O)NCc1cccc(O)c1)c1ccc(O)c(C)c1O,enzyme activity,inhibitor,,0.1 µM,inhibition,-3.3%
COc1cc(-c2cc(-c3ccc(N4CCNCC4)cc3)cnc2C)cc(OC)c1OC,enzyme activity,inhibitor,,0.1 µM,inhibition,5%
Cc1cc(NC(=O)c2cccc3cc(-c4cccc5[nH]nc(N)c45)ccc23)ccc1F,enzyme activity,inhibitor,,0.1 µM,activity vs control,99%
Cc1sc(C(=O)NC2COC2)cc1-n1cc(NC(=O)Nc2c(F)cccc2Cl)cn1,enzyme activity,inhibitor,,10 µM,remaining activity,106%
C#Cc1cccc(Nc2ncnc3cc(OCCOC)c(OCCOC)cc23)c1,cell-free assay,,,0.5 µM,remaining signal,99.1%
COc1cc2ncnc(Nc3ccc(Oc4ccccc4)cc3C)c2cc1OC,enzyme activity,inhibitor,,1 µM,inhibition,5%
CNC(=O)c1cc2c(Oc3ccc(NC(=O)C4(C(=O)Nc5ccc(F)cc5)CC4)cc3)ccnc2cc1OC,enzyme activity,inhibitor,radiometric,1 µM,inhibition,96%
C[C@H](NC(=O)c1cnc2n1[C@](C)(Cc1ccc(C#N)cc1)C(=O)N2c1cc(Cl)c(F)c(Cl)c1)C(=O)NC1(c2ccccn2)CC1,cell-free assay,,competition with immobilised ligand,1 µM,remaining binding,100%
CCCS(=O)(=O)Nc1ccc(F)c(C(=O)c2c[nH]c3ncc(-c4ccc(Cl)cc4)cc23)c1F,enzyme activity,inhibitor,,1 µM,inhibition,< 20%
N#CC1(c2ccccn2)CCN(Cc2cc(C(=O)N3CCCC3)c(=O)n3ccccc23)CC1,cell-free assay,,competition with immobilised ligand,1 µM,remaining binding,100%
CNC(=O)c1cc(Oc2ccc(NC(=O)Nc3ccc(Cl)c(C(F)(F)F)c3)cc2)ccn1,enzyme activity,inhibitor,,0.3 µM,inhibition,32%
N#CCCc1ccc2c(c1)-c1[nH]c3ccc([N+](=O)[O-])cc3c1CC(=O)N2,cell-free assay,,,0.5 µM,remaining signal,88.5%
CC(=O)N1CCC(c2ccc(C(=O)NC3=NCCN3)cc2C(F)(F)F)CC1,cell-free assay,,competition with immobilised ligand,1 µM,remaining binding,100%
Cc1ccc(Nc2nccc(N(C)c3ccc4c(C)n(C)nc4c3)n2)cc1S(N)(=O)=O,enzyme activity,inhibitor,,10 µM,inhibition,70%
O=C(Nc1ccc(Oc2ccc(F)cc2)cc1)N1CCc2ncccc2[C@H]1c1ccc(F)cc1,cell-free assay,,competition with immobilised ligand,1 µM,remaining binding,100%
COc1cc(Cl)c(C(=O)N[C@@H](CN[C@H]2CC[C@@H](N)CC2)Cc2ccc(C#N)cc2)cc1-c1ccc(CN[C@H](C)c2ccc(C)cc2)o1,enzyme activity,inhibitor,,1 µM,remaining activity,90%
Cn1cc(Cl)c2c(Oc3c(F)cc(Nc4cc(Cl)nc(N)n4)cc3F)ccnc21,cell-free assay,,competition with immobilised ligand,0.1 µM,remaining binding,100%
O=C1Nc2ccc(Cl)cc2C1=Cc1cc(Cl)c(O)c(Cl)c1,cell-free assay,,,0.5 µM,remaining signal,99.4%
CCN(CC)CCNC(=O)c1c(C)[nH]c(/C=C2\C(=O)Nc3ccc(F)cc32)c1C,enzyme activity,inhibitor,,10 µM,inhibition,58%
FC(F)(F)c1ccc2c(c1)nc(-c1cccnc1)n2C1CC1,cell-free assay,,competition with immobilised ligand,1 µM,remaining binding,96%
CC(C)(C)c1nc(-c2cccc(NS(=O)(=O)c3c(F)cccc3F)c2F)c(-c2ccnc(N)n2)s1,enzyme activity,inhibitor,radiometric,1 µM,remaining activity,116%
CNCc1ccccc1-c1csc([C@H](C)Nc2nc(C)nc3cc(OC)c(OC)cc23)c1,cell-free assay,,competition with immobilised ligand,1 µM,remaining binding,100%
Nc1ncnc2occ(-c3ccc(NC(=O)Nc4cc(C(F)(F)F)ccc4F)cc3)c12,cell-free assay,,,20 µM,remaining signal,0.05%
CCc1ccccc1C(=O)Nc1n[nH]c2c(C)c(F)c(C3C(C#N)=C(C)N(C)C(C)=C3C#N)cc12,cell-free assay,,competition with immobilised ligand,1 µM,remaining binding,87%
C=CC(=O)Nc1cc(Nc2nccc(Nc3cc(Cl)c(F)cc3C(C)(C)O)n2)c(OC)cc1N1CC[C@@H](N(C)C)C1,enzyme activity,inhibitor,,1 µM,inhibition,17%
